Measured values taken from ChEMBL document CHEMBL2321803, “Antitrypanosomal lead discovery: identification of a ligand-efficient inhibitor of Trypanosoma cruzi CYP51 and parasite growth” (J Med Chem, 2013).
pEC50, pKd: −log10 of the molar value. Calls of active or inactive are those of the source. The rule behind the calls is not given here.

Legend:
NIH3T3 = assay: Cytotoxicity against mouse NIH/3T3 cells; format: cell-based
How it was run: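 Counterscreen on uninfected NIH 3T3 cells grown in DMEM with 10% FBS at 37 °C and 5% CO₂, run alongside the 96 h infection assay. EC50 is the mean of three independent experiments performed on different days.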

Trypanosoma cruzi [1] = assay: Antitrypanosomal activity against Trypanosoma cruzi trypomastigote infected in mouse NIH/3T3 cells after 96 hrs by luciferase reporter gene assay; conditions: NIH/3T3, 96 h
[2] = target: Sterol 14-alpha demethylase (Trypanosoma cruzi (strain CL Brener), UniProt Q7Z1V1); assay: Binding affinity to Trypanosoma cruzi recombinant full length CYP51 by spectrophotometric analysis
Sequence of Sterol 14-alpha demethylase (Q7Z1V1 whole entry): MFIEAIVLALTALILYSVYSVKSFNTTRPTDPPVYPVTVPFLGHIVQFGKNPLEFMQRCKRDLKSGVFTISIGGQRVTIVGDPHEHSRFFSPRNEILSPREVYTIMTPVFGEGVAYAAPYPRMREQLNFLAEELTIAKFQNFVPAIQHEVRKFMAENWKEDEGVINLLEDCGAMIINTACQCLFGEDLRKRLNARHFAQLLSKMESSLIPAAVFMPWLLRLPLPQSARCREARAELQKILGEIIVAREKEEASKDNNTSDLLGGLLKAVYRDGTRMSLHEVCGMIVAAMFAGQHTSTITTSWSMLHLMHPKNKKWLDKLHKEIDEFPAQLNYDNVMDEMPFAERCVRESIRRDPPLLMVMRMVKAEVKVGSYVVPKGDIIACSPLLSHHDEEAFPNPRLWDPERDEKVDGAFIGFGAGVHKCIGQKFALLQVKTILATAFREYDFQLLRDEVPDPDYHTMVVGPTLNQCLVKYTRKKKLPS
How it was run: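 Purified full-length T. cruzi CYP51 (2 μM) was titrated with ligand at 0.5–10 μM, recording type 2 difference spectra at 350–450 nm, 25 °C. Apparent Kd came from ΔA425–390 versus free ligand, fitted to a rectangular hyperbola.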

[3] = Selectivity index, ratio of EC50 for mouse NIH/3T3 cells to EC50 for Trypanosoma cruzi trypomastigote; format: toxicity, cell-based, NIH3T3; conditions: read-out: Ratio EC50
Trypanosoma cruzi [4] = assay: Antitrypanosomal activity against Trypanosoma cruzi trypomastigote infected in mouse NIH/3T3 cells at 9.5 uM incubated for 3 days post infection by DAPI-staining based immunofluorescence assay; format: functional, organism-based; conditions: NIH3T3
How it was run: (§1)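 NIH-3T3 cells on coverslips were infected 2 h with trypomastigotes (Tulahuen β-gal or Y luciferase), washed, then given drug for 3 days. Cells were fixed in 4% paraformaldehyde, permeabilised with Triton X-100 and stained with rabbit anti-T. cruzi (1:2000) plus Alexa 488 secondary and DAPI. Imaged at 60× oil, 50 fields per condition.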

Trypanosoma cruzi [5] = assay: Antitrypanosomal activity against Trypanosoma cruzi Y infected in mouse NIH/3T3 cells after 48 to 72 hrs by luciferase reporter gene assay
Trypanosoma cruzi [6] = assay: Antitrypanosomal activity against Trypanosoma cruzi Tulahuen infected in mouse NIH/3T3 cells after 48 to 72 hrs by beta-galactosidase reporter gene assay
Caco-2 = assay: Permeability across human Caco2 cells; format: ADME, cell-based
hERG (KCNH2) [7] = target: T1, hERG (KCNH2) (Homo sapiens, UniProt Q12809); assay: Inhibition of human ERG at 10 uM relative to control
T1 sequence (Q12809 whole entry): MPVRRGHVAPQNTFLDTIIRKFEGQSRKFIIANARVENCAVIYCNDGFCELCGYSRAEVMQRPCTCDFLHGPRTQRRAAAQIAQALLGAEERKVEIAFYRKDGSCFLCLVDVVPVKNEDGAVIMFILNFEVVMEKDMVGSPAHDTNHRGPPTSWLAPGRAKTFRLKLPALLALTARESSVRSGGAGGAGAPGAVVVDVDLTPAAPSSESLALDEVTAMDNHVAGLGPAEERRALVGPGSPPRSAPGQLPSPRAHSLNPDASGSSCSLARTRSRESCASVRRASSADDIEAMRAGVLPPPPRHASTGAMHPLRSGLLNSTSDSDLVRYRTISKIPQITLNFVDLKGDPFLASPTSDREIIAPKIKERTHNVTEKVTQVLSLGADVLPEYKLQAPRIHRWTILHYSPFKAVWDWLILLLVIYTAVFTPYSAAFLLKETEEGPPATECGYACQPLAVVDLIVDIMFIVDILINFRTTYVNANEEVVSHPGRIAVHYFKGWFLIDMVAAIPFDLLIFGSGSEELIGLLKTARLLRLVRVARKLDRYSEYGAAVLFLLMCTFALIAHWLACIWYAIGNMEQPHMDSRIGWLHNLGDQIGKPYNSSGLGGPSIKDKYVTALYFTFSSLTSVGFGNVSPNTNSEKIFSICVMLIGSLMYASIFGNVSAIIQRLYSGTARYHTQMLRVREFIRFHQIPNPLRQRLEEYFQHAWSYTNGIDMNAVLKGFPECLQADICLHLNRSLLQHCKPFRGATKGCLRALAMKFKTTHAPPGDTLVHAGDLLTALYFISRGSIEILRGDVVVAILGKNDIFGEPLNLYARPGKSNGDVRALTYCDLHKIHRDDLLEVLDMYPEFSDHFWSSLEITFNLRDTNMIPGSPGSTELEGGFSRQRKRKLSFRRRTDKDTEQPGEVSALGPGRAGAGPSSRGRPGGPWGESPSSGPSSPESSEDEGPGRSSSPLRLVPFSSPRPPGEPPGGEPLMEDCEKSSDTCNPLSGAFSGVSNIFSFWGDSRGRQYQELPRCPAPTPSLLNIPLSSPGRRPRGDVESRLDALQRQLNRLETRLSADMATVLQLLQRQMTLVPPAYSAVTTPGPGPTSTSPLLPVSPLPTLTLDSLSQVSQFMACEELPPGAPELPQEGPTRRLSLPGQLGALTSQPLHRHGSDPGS

hERG (KCNH2) [8] = target: T1, hERG (KCNH2); assay: Inhibition of human ERG at 1 uM relative to control
Plasma [9] = assay: Metabolic stability in human plasma after 1 to 4 hrs; format: ADME, cell-free
Plasma [10] = assay: Plasma protein binding in human; format: ADME, cell-free
Plasma [11] = assay: Metabolic stability in mouse plasma after 1 to 4 hrs; format: ADME, cell-free
Plasma [12] = assay: Plasma protein binding in mouse; format: ADME, cell-free
[13] = Metabolic stability in human microsomes after 20 mins in presence of ketoconazole; format: ADME, Microsome
How it was run: (§2)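 Liver microsomes (human, mouse or rat), with or without CYP inhibitor. Read-out is percent of compound metabolized at 20 min.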

[14] = Metabolic stability in rat microsomes after 20 mins in presence of ketoconazole; format: ADME, Microsome; how it was run: as §2
[15] = Metabolic stability in mouse microsomes after 20 mins in presence of ketoconazole; format: ADME, Microsome; how it was run: as §2
[16] = Metabolic stability in human microsomes after 20 mins in presence of quinidine; format: ADME, Microsome; how it was run: as §2
[17] = Metabolic stability in rat microsomes after 20 mins in presence of quinidine; format: ADME, Microsome; how it was run: as §2
[18] = Metabolic stability in mouse microsomes after 20 mins in presence of quinidine; format: ADME, Microsome; how it was run: as §2
[19] = Metabolic stability in human microsomes after 20 mins; format: ADME, Microsome; conditions: read-out: Stability; how it was run: as §2
[20] = Metabolic stability in rat microsomes after 20 mins; format: ADME, Microsome; conditions: read-out: Stability; how it was run: as §2
Trypanosoma cruzi [21] = assay: Antitrypanosomal activity against Trypanosoma cruzi trypomastigote infected in mouse NIH/3T3 cells at 0.4 uM incubated for 3 days post infection by DAPI-staining based immunofluorescence assay; format: functional, organism-based; conditions: NIH3T3; how it was run: as §1
Trypanosoma cruzi [22] = assay: Antitrypanosomal activity against Trypanosoma cruzi Y infected in […] cells after 24 hrs by luciferase reporter gene assay; format: functional, organism-based
How it was run: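 Y strain expressing firefly luciferase, trypomastigotes from LLC-MK2 cultures, infecting NIH/3T3 host cells (50 000 cells and 50 000 parasites per well). Drug added at infection (top 50 μM, DMSO <0.5%, duplicates) and washed out at 24, 48 or 72 h. D-luciferin at 150 μg/mL final added at 96 h, luminescence read 1 s. EC50 relative to 4 μM amphotericin B maximal inhibition.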

Trypanosoma cruzi [23] = assay: Antitrypanosomal activity against Trypanosoma cruzi Tulahuen […] after 24 hrs by beta-galactosidase reporter gene assay; format: functional, organism-based; conditions: LLC-MK2
[24] = Metabolic stability in mouse microsomes after 20 mins; format: ADME, Microsome; conditions: read-out: Stability; how it was run: as §2

Compound: Cc1cc(Oc2cccc(Cn3cnnc3)c2)cc(C)c1Cl
- pEC50 (NIH3T3): < 4.00
- pEC50 (Trypanosoma cruzi [1]): 4.95

Compound: Cc1cc(Oc2cccc(Cn3cccn3)c2)cc(C)c1Cl
- pEC50 (NIH3T3): < 4.00
- pEC50 (Trypanosoma cruzi [1]): 5.55

Compound: Cc1ccccc1Oc1cccc(Cn2ccnc2)c1
- pKd [2]: 6.74
- selectivity ratio [3]: 112
- pEC50 (NIH3T3): 4.10
- pEC50 (Trypanosoma cruzi [1]): 6.15

Compound: O=C(Nc1cccc(Cl)c1)Nc1ccccc1-n1ccnc1
- pEC50 (Trypanosoma cruzi [1]): 6.34

Compound: Cc1nnc(-c2cccc(Oc3cc(C)c(Cl)c(C)c3)c2)s1
- pEC50 (NIH3T3): < 4.00
- pEC50 (Trypanosoma cruzi [1]): 4.91

Compound: O=C(Cn1ccnc1[N+](=O)[O-])NCc1ccccc1 [BENZNIDAZOLE]
- Activity (Trypanosoma cruzi [4]): Active
- pEC50 (NIH3T3): < 4.30
- Activity (Trypanosoma cruzi [5]): Active
- pEC50 (Trypanosoma cruzi [1]): 5.72
- Activity (Trypanosoma cruzi [6]): Active

Compound: Clc1ccc(COc2cccc(Cn3ccnc3)c2)cc1
- selectivity ratio [3]: 1810
- pEC50 (NIH3T3): 4.12
- pEC50 (Trypanosoma cruzi [1]): 7.38

Compound: Cc1cc(Oc2cccc(CN3CCOCC3)c2)cc(C)c1Cl
- pEC50 (NIH3T3): < 4.00
- pEC50 (Trypanosoma cruzi [1]): 5.43

Compound: Cc1cc(OCCCCCn2ccnc2)cc(C)c1Cl
- pEC50 (Trypanosoma cruzi [1]): 8.60

Compound: Cc1cc(Oc2cccc(Cn3ccc4ccccc43)c2)cc(C)c1Cl
- pEC50 (NIH3T3): < 4.00
- pEC50 (Trypanosoma cruzi [1]): 4.97

Compound: Cc1cc([N+](=O)[O-])ccc1Nc1cccc(Cn2ccnc2)c1
- selectivity ratio [3]: > 1000
- pEC50 (NIH3T3): < 4.00
- pEC50 (Trypanosoma cruzi [1]): 7.14

Compound: Cc1cccc(OCCCCCn2ccnc2)c1
- pEC50 (Trypanosoma cruzi [1]): 6.35

Compound: Cc1cc(OCCCCn2ccnc2)cc(C)c1Cl
- pEC50 (Trypanosoma cruzi [1]): 8.29

Compound: Cc1cc(Oc2cccc(Cn3cncn3)c2)cc(C)c1Cl
- pEC50 (NIH3T3): 4.12
- pEC50 (Trypanosoma cruzi [1]): 5.96

Compound: Cc1cc(C)cc(Oc2cccc(Cn3ccnc3)c2)c1
- selectivity ratio [3]: > 300
- pEC50 (NIH3T3): < 4.00
- pEC50 (Trypanosoma cruzi [1]): 6.48

Compound: Cc1cc(Oc2cccc(CN3CCN(C)CC3)c2)cc(C)c1Cl
- pEC50 (NIH3T3): 4.53
- pEC50 (Trypanosoma cruzi [1]): 5.21

Compound: Cc1cc(Oc2cccc(Cn3ccnc3)c2)cc(C)c1Cl
- pKd [2]: 7.17
- permeability (Caco-2): 20.97 ×10⁻⁶ cm/s
- inhibition at 10 µM (hERG (KCNH2) [7]): 94%
- inhibition at 1 µM (hERG (KCNH2) [8]): 19%
- Stability (Plasma [9]): -9.7%
- PPB (Plasma [10]): > 99.8%
- Stability (Plasma [11]): 4%
- PPB (Plasma [12]): > 99.8%
- Stability [13]: Stable
- Stability [14]: Stable
- Stability [15]: Stable
- Stability [16]: Stable
- Stability [17]: Stable
- Stability [18]: Stable
- remaining at 20 min [19]: 39%
- remaining at 20 min [20]: 36%
- Activity (Trypanosoma cruzi [21]): Active
- Activity (Trypanosoma cruzi [22]): Active
- Activity (Trypanosoma cruzi [23]): Active
- remaining at 20 min [24]: 29%
- selectivity ratio [3]: 169
- pEC50 (NIH3T3): 4.87
- pEC50 (Trypanosoma cruzi [1]): 7.10

Compound: O=C(N[C@@H](Cn1ccnc1)c1ccccc1)c1ccc(-c2ccc(Cl)cc2)cc1
- pKd [2]: 7.15

Compound: Cc1nnc(Cc2cccc(Oc3cc(C)c(Cl)c(C)c3)c2)o1
- pEC50 (NIH3T3): 5.21
- pEC50 (Trypanosoma cruzi [1]): 5.47

Compound: Cc1cc(Oc2cccc(Cn3nccn3)c2)cc(C)c1Cl
- pEC50 (NIH3T3): < 4.00
- pEC50 (Trypanosoma cruzi [1]): 5.27

Compound: Cc1nnc(Cc2cccc(Oc3cc(C)c(Cl)c(C)c3)c2)s1
- pEC50 (NIH3T3): 5.42
- pEC50 (Trypanosoma cruzi [1]): 5.66

Compound: Cc1cc(OCCCCCCn2ccnc2)cc(C)c1Cl
- pEC50 (Trypanosoma cruzi [1]): 7.64

Compound: c1ccc(Oc2cccc(Cn3ccnc3)c2)cc1
- selectivity ratio [3]: > 60
- pEC50 (NIH3T3): < 4.00
- pEC50 (Trypanosoma cruzi [1]): 5.79

Compound: c1ccc(-c2cccc(Oc3cccc(Cn4ccnc4)c3)c2)cc1
- selectivity ratio [3]: 121
- pEC50 (NIH3T3): 4.47
- pEC50 (Trypanosoma cruzi [1]): 6.55

Compound: Cc1cccc(Oc2cccc(Cn3ccnc3)c2)c1
- selectivity ratio [3]: 238
- pEC50 (NIH3T3): 4.10
- pEC50 (Trypanosoma cruzi [1]): 6.48

Compound: Clc1ccc(Oc2cccc(Cn3ccnc3)c2)cc1
- selectivity ratio [3]: > 150
- pEC50 (NIH3T3): < 4.00
- pEC50 (Trypanosoma cruzi [1]): 6.19

Compound: Cc1cc(Oc2cccc(Cn3cc4ccccc4n3)c2)cc(C)c1Cl
- pEC50 (NIH3T3): < 4.00
- pEC50 (Trypanosoma cruzi [1]): 5.01

Compound: Cc1cc(Oc2cccc(Cn3cnc4ccccc43)c2)cc(C)c1Cl
- pEC50 (NIH3T3): 4.40
- pEC50 (Trypanosoma cruzi [1]): 5.43

Compound: Cc1cc(Oc2cccc(Cn3ccnn3)c2)cc(C)c1Cl
- pEC50 (NIH3T3): 4.18
- pEC50 (Trypanosoma cruzi [1]): 5.96

Compound: Cc1cc(Oc2cccc(Cn3ncc4ccccc43)c2)cc(C)c1Cl
- pEC50 (NIH3T3): < 4.00
- pEC50 (Trypanosoma cruzi [1]): 4.87

Compound: Cc1nnc(-c2cccc(Oc3cc(C)c(Cl)c(C)c3)c2)o1
- pEC50 (NIH3T3): 4.34
- pEC50 (Trypanosoma cruzi [1]): 4.85

Compound: COc1cccc(Nc2cccc(Cn3ccnc3)c2)c1
- pKd [2]: 6.68
- selectivity ratio [3]: > 500
- pEC50 (NIH3T3): < 4.00
- pEC50 (Trypanosoma cruzi [1]): 6.78

Compound: Clc1ccc(CCOc2cccc(Cn3ccnc3)c2)cc1
- selectivity ratio [3]: 134
- pEC50 (NIH3T3): 4.15
- pEC50 (Trypanosoma cruzi [1]): 6.28
